NF-kB expr up: raises NF-kB expression in human neuronal cells; AID 1239; NF-kB reporter expression; hits give high values; fold change at 12.5 µM; hit rate 1.6% among 190,000; in the data active = fold change above about 3.3
STAT3 activator: STAT3 signaling activation; U3A cells, IL-6 STAT3-luciferase reporter, luminescence; 100% = signal with IL-6 EC80 alone; activation (% of control), % at 5.6 µM; hit rate 0.91% among 190,000;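 active = activation above the screen-wide mean of compound activation plus 3 SD, cut at about 130% in these data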;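 note: 0% = background luminescence of wells with medium and substrate only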
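Test system: STAT3-luciferase reporter U3A cells; Detection: reporter luminescence signal; Times: 1 h compound pre-exposure, 6 h IL-6 stimulation, 37 °C; Benchmarks: IL-6-only high control; Also added: IL-6 stimulus at 33 ng/mL final.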
STAT1 blocker: STAT1 signaling inhibition. NIH 3T3 STAT1-luciferase reporter, IFN-gamma, luminescence. inhibition, % at 5.5 µM. hit rate 0.35% among 200,000. AID 920;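 active = inhibition above a set limit, the mean inhibition across all tested compounds plus 3 SD, cut at about 34% in these data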;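 note: 0% = IFN-gamma with DMSO and 100% = IFN-gamma with 300 µM nifuroxazide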
STAT3 inh: reduces IL-6 driven STAT3 reporter signal. U3A cells, IL-6 STAT3-luciferase reporter, luminescence; host cell line lacks STAT1. inhibition, % at 5.5 µM. hit rate 0.89% among 190,000;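 active = inhibition above the mean inhibition across all screened compounds plus 3 SD, cut at about 44% in these data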;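 note: 0% = DMSO only wells and 100% = 100 µM nifuroxazide control wells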
APP 5'UTR act: activates APP 5'UTR luciferase reporter. SH-SY5Y APP 5'UTR luciferase reporter, luminescence; zero percent = DMSO vehicle wells. activation, % at 2 µM. hit rate 1% among 190,000;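 active = activation above a set limit, based on mean plus 3 SD of controls, cut at about 140% in these data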
STAT1 activator: activators of IFN-gamma induced STAT1 signaling; NIH 3T3 STAT1-luciferase reporter, luminescence; 100% = IFN-gamma alone, no compound; AID 932; activation (% of control), % at 5.5 µM; hit rate 2.6% among 200,000;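 active = activation above the screen-wide mean activation plus 3 SD, cut at about 130% in these data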;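 note: raw ratio to IFN-gamma control signal so 100% means no change and 0% no light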
Starred values were filed as active, the others as inactive; x = no result given. Only some compounds are listed: those with a hit (about 4.9% of all), similar ones and a draw of the others.

SMILES	NF-kB expr up	STAT3 activator	STAT1 blocker	STAT3 inh	APP 5'UTR act	STAT1 activator
Cc1cc(C)c(C#N)c(Oc2ccccc2Br)n1	1.4	106	0	-3	-9	97
C/C(=C\c1ccccc1)C(=O)NCCc1ccccc1	4.5*	80	-7	28	177*	105
Cc1ccccc1C(=O)NC(=S)N(C)CCc1ccccn1	1	102	3	5	5	96
O=C(Nc1nccs1)c1cncc(Br)c1	0.94	118	-48	-12	43	143*
O=C(CSc1nc2ccccc2c(=O)n1NC(=O)c1ccccc1)c1ccc(Cl)cc1	2	104	-27	-1	158*	124
O=C(NC1CCCCCC1)c1c2c(nc3ccccc13)CCN(Cc1ccccc1)C2	0.33	107	4	-12	13	96
CC(C)OCCCNCC(O)c1ccccc1 (configuration not stated)	1.2	96	-2	5	3	102
O=C(Nc1nc2ccc(F)cc2s1)C1CCCO1 (configuration not stated)	3.9*	99	-51	2	106	146*
CCCCC(C(=O)OCC)C(N)Cc1ccc(F)cc1 (configuration not stated)	1.1	102	16	4	8	85
O=c1oc2ccccc2cc1-c1cn2ccccc2n1	0.67	20	81*	96*	32	23
CN(C)S(=O)(=O)c1cccc(NC(=O)CCc2c[nH]c3ccccc23)c1	1	107	-4	-4	22	101
O=C(CSc1nnc(-c2ccco2)o1)c1ccc[nH]1	2.3	111	-33	-5	73	130*
Cc1cccc(C(=O)O/N=C(\N)c2ccc(Br)cc2)c1	4*	122	-23	-25	31	121
Cc1ccc(N2C(=O)C3C4C=CC(CNC(=S)Nc5cccc(Cl)c5)(O4)C3C2=O)cc1 (configuration not stated)	0.93	98	0	0	16	100
O=C(Nc1nc2cc3c(cc2s1)OCO3)C1=COCCO1	1.9	26	49*	86*	75	55
O=C(Nc1ccc(F)cc1)/C(Cl)=C/c1ccccc1	7.3*	95	-58	12	188*	150*
C=CCNc1nc(NCc2ccccc2)c(C#N)c2c1CN(C)CC2	0.83	133*	-19	-34	5	117
COc1cccc(NC(=O)c2cccc(OC)c2OC)c1	2.7	102	-40	1	57	136*
CN(C)c1ccc(NC(=O)CCCc2ccccc2)cc1	5.4*	107	-42	-4	150*	138*
CN(C)/C=N/c1cnc(C(=O)c2ccc(Cl)cc2)n1C	3.8*	103	-50	5	19	146*
CCN(CC)S(=O)(=O)c1cccc(NC(=O)COC(=O)CCC(=O)c2ccc(F)cc2)c1	0.77	106	1	3	6	99
O=C(CSc1nnc(Nc2ccccc2F)s1)Nc1cccc(S(=O)(=O)N2CCCCC2)c1	1.1	103	-13	-6	23	112
O=C(C1CCCCC1)N1CCCC(c2nc3c(nnn3Cc3ccccc3)c(=O)[nH]2)C1 (configuration not stated)	1.1	96	4	8	-15	97
NC(=O)C1=C[C@@H](c2ccc(Br)cc2)C[C@@H](OCCCCO)O1	1.1	x	1	x	-5	100
Cc1ccc(C(=O)NCCc2ccc(F)cc2)s1	4.2*	93	-35	13	162*	129*
SMILES	NF-kB expr up	STAT3 activator	STAT1 blocker	STAT3 inh	APP 5'UTR act	STAT1 activator
Cc1csc(NC(=O)Nc2cccc(Cl)c2)n1	4.6*	108	-37	-5	119	134*
CCOC(=O)C1=C(CSc2nc(-c3ccccc3)ccc2C#N)OC(N)=C(C#N)C1c1ccc(OC)cc1 (configuration not stated)	2.5	103	-53	-1	95	147*
Cc1nnc(NC(=O)C2CCN(S(=O)(=O)c3ccc(Cl)cc3)CC2)s1	1.1	93	1	10	-11	98
CC(C)CN(C(=O)COC(=O)c1c(Cl)ccc(Cl)c1Cl)C1CCS(=O)(=O)C1 (configuration not stated)	0.86	111	-6	-3	7	104
CC(C)OC(=O)CSc1nc2c(cc1C#N)CCCCC2	1.4	92	-9	12	93	106
CCN(C)c1ccc(/C=N\n2nnnc2N)cc1	2.4	98	-44	8	42	141*
Cc1ccc(NC(=O)c2ccc(OC(=O)c3ccco3)cc2)cc1	2.8	117	-37	-20	15	134*
C=CCNC(=S)NNC(=O)COc1ccc(Br)cc1	1.2	97	-14	4	-1	113
Cc1ccc(-c2cc(=O)c3cc(F)ccc3[nH]2)cc1	1.8	106	-4	-10	6	104
COc1cccc(Sc2ccccc2/C=N/NC(N)=O)c1	1.1	102	2	-2	-65	96
CC12CS(=O)(=O)CC1SC(=S)N2Cc1ccccc1 (configuration not stated)	1.4	98	-6	14	-4	105
O=C(OCC(=O)c1cccs1)c1ccccc1	5.5*	109	-41	-4	54	140*
CC(C)c1cc(C(=O)Nc2cc(Br)ccc2O)no1	7.5*	103	-3	-4	38	102
O=C(Nc1ccccc1)C1=C[C@H](c2ccc(Br)cc2)C[C@H](OCc2ccc(CO)cc2)O1	0.85	x	-2	x	6	104
CN(C)c1ccc(N=Cc2nc(-c3ccccc3)oc2OC(=O)c2ccccc2)cc1	2	115	-21	-22	155*	122
CC(=Nc1cccc(O)c1)c1sc2ccccc2c1O	10*	119	-14	-23	161*	112
CN(C)c1nc(N(C)C)nc(N(C#N)CN2C(=O)c3ccccc3S2(=O)=O)n1	0.99	101	4	4	-10	96
CCc1cccc(C)c1NC(=O)CNCc1ccccc1	1.1	106	3	-8	16	97
O=C(CCN1C(=O)c2ccccc2C1=O)Nc1ccc(-c2nc3ccccc3s2)cc1	1.4	100	-48	2	136*	142*
O=C(c1cccs1)N1CCc2ccccc21	1.8	94	-43	11	52	139*
O=C(NN=C1C2CC3CC(C2)CC1C3)c1cccs1	2.2	102	-33	-1	131	122
CCOC(=O)COc1ccc2c(C)cc(=O)oc2c1C(=O)c1ccccc1	1	97	1	6	-3	98
Cc1ccnc(NC(=O)/C=C/c2ccccc2[N+](=O)[O-])c1	7.7*	71	-1	38	142*	100
Cc1nc(N)sc1-c1csc(Nc2ccc(Cl)cn2)n1	1.3	96	-21	9	-7	114

Screening data deposited in PubChem by several laboratories.
